Experimental data as given in ChEMBL document CHEMBL1154086, “Novel Biginelli dihydropyrimidines with potential anticancer activity: a parallel synthesis and CoMSIA study” (Eur J Med Chem, 2009).
The source made the active and inactive calls. No cut-off for these calls is given here.

Legend:
Format in all cases: functional
[1] = tested on: Radical scavenging activity; test: Antioxidant activity assessed as DPPH radical scavenging activity at 100 ug after 30 mins by ELISA
Procedure, shortened: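 Ethanolic DPPH (200 µl) mixed with 10 µl compound solution (100 µg) in 96-well plate, 37 °C for 30 min; decrease in absorbance read at 490 nm on ELISA reader. Ascorbic acid (10 µg) standard.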

[2] = tested on: MCF7; test: Anticancer activity against human MCF7 cells assessed as cell viability at 10 ug after 3 hrs by trypan blue dye exclusion assay
Procedure, shortened: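 MCF-7 cells grown in peritoneal cavity of albino mice (25–30 g) after i.p. injection of 1 × 10^6 cells/ml; aspirated day 15, washed three times in HBSS, adjusted to 1 × 10^6 cells/ml. 0.1 ml cells plus 0.1 ml compound (10 µg), 37 °C, 5% CO2, 3 h. Trypan blue (0.4%, 1:1) exclusion, haemocytometer count; % cytotoxicity versus untreated control, triplicate.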

[3] = tested on: Radical scavenging activity; test: Antioxidant activity assessed as DPPH radical scavenging activity after 30 mins by ELISA
Procedure, shortened: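 DPPH discolouration in 96-well plate: 200 µl ethanolic DPPH plus 10 µl compound solution; 37 °C, 30 min; absorbance at 490 nm on ELISA reader. IC50 (concentration inhibiting 50% of free radicals) from serial dilutions below 100 µg. Ascorbic acid (10 µg) standard.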

COc1cc(C2NC(=S)NC(C)=C2C(=O)Nc2ccccc2Cl)ccc1O (centres undefined)
Activity [1]: inactive
Activity [2]: 45%

CC1=C(C(=O)Nc2ccccc2Cl)C(c2ccccc2)NC(=N)N1C#N (centres undefined)
Activity [1]: inactive
Activity [2]: 35%

CC1=C(C(=O)Nc2ccccc2Cl)C(c2ccco2)NC(=S)N1 (centres undefined)
Activity [1]: inactive
Activity [2]: 76%

CC1=C(C(=O)Nc2ccccc2Cl)C(c2ccccc2)NC(=S)N1 (centres undefined)
Activity [1]: inactive
Activity [2]: 25%

CC1=C(C(=O)Nc2ccccc2Cl)C(c2cccc([N+](=O)[O-])c2)NC(=S)N1 (centres undefined)
Activity [1]: inactive
Activity [2]: 13%

CC1=C(C(=O)Nc2ccccc2Cl)C(c2ccccc2O)NC(=O)N1 (centres undefined)
Activity [1]: inactive
Activity [2]: 58%

CC1=C(C(=O)Nc2ccccc2Cl)C(c2ccncc2)NC(=O)N1 (centres undefined)
Activity [1]: inactive
Activity [2]: 59%

CNC(=O)C1=C(C)NC(=O)NC1c1ccncc1 (centres undefined)
Activity [1]: inactive
Activity [2]: 64%

CC1=C(C(=O)Nc2ccccc2Cl)C(c2ccccc2)NC(=O)N1 (centres undefined)
Activity [1]: inactive
Activity [2]: 30%

CNC(=O)C1=C(C)NC(=S)NC1c1ccco1 (centres undefined)
Activity [1]: inactive
Activity [2]: 57%

CNC(=O)C1=C(C)NC(=S)NC1c1ccc(O)c(OC)c1 (centres undefined)
Activity [1]: inactive
Activity [2]: 41%

CC1=C(C(=O)Nc2ccccc2Cl)C(c2ccncc2)NC(=S)N1 (centres undefined)
Activity [1]: inactive
Activity [2]: 72%

CNC(=O)C1=C(C)NC(=O)NC1c1ccco1 (centres undefined)
Activity [1]: inactive
Activity [2]: 61%

CC1=C(C(=O)Nc2ccccc2Cl)C(c2cccc([N+](=O)[O-])c2)NC(=O)N1 (centres undefined)
Activity [1]: inactive
Activity [2]: 29%

CNC(=O)C1=C(C)NC(=S)NC1c1ccccc1 (centres undefined)
Activity [1]: inactive
Activity [2]: 35%

CNC(=O)C1=C(C)NC(=O)NC1c1ccccc1 (centres undefined)
Activity [1]: inactive
Activity [2]: 27%

CC1=C(C(=O)Nc2ccccc2Cl)C(C(=O)/C=C/c2ccccc2)NC(=S)N1 (centres undefined)
Activity [1]: inactive
Activity [2]: 71%

CNC(=O)C1=C(C)NC(=O)NC1c1cccc([N+](=O)[O-])c1 (centres undefined)
IC50 [3]: 63 µg
Activity [2]: 23%

CC1=C(C(=O)Nc2ccccc2Cl)C(C(=O)/C=C/c2ccccc2)NC(=O)N1 (centres undefined)
Activity [1]: inactive
Activity [2]: 79%

CC1=C(C(=O)Nc2ccccc2Cl)C(c2ccccc2O)NC(=S)N1 (centres undefined)
Activity [1]: inactive
Activity [2]: 49%

COc1ccc(C2NC(=S)NC(C)=C2C(=O)Nc2ccccc2Cl)cc1 (centres undefined)
Activity [1]: inactive
Activity [2]: 47%

CNC(=O)C1=C(C)NC(=O)NC1C(=O)/C=C/c1ccccc1 (centres undefined)
Activity [1]: inactive
Activity [2]: 47%

CNC(=O)C1=C(C)NC(=S)NC1c1cccc([N+](=O)[O-])c1 (centres undefined)
IC50 [3]: 58 µg
Activity [2]: 39%

CNC(=O)C1=C(C)NC(=S)NC1c1ccc(OC)cc1 (centres undefined)
Activity [1]: inactive
Activity [2]: 48%

CNC(=O)C1=C(C)NC(=O)NC1c1ccc(OC)cc1 (centres undefined)
Activity [1]: inactive
Activity [2]: 41%

CC1=C(C(=O)Nc2ccccc2Cl)C(c2ccc(Br)cc2)NC(=O)N1 (centres undefined)
Activity [1]: inactive
Activity [2]: 7%

COc1ccc(C2NC(=O)NC(C)=C2C(=O)Nc2ccccc2Cl)cc1 (centres undefined)
Activity [1]: inactive
Activity [2]: 51%

CC1=C(C(=O)Nc2ccccc2Cl)C(c2ccco2)NC(=O)N1 (centres undefined)
Activity [1]: inactive
Activity [2]: 69%

CC1=C(C(=O)Nc2ccccc2Cl)C(c2ccc(Br)cc2)NC(=S)N1 (centres undefined)
Activity [1]: inactive
Activity [2]: 18%

COc1cc(C2NC(=O)NC(C)=C2C(=O)Nc2ccccc2Cl)ccc1O (centres undefined)
Activity [1]: inactive
Activity [2]: 52%

CNC(=O)C1=C(C)NC(=O)NC1c1ccc(O)c(OC)c1 (centres undefined)
Activity [1]: inactive
Activity [2]: 49%

CNC(=O)C1=C(C)NC(=S)NC1c1ccccc1O (centres undefined)
Activity [1]: inactive
Activity [2]: 45%
